# Source: article PMC10809365 (ACS Omega, 2024)
# Entries after “also recorded” stand apart in the source; their conditions may differ.
# Key:
# AbDapE [1] = biological target: T1, AbDapE (Acinetobacter baumannii, UniProt A3M8H2); assay: DapE ninhydrin enzyme inhibition assay, AbDapE; assay type: biochemical; details: for Inhibition of AbDapE (in words): tested at 100 μM
# Outline: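 Purified His-tag-cleaved AbDapE at 8 nM final in 50 mM HEPES pH 7.5, 30 °C. Test compound (DMSO, 5% final) is preincubated with enzyme for 10 min before 2 mM N6-methyl-L,L-SDAP. After 10 min, heat to 100 °C for 1 min, chill, add 2% ninhydrin, 80 °C for 15 min, then read A570.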
# AbDapE-SeMet = AbDapE-SeMet (Acinetobacter baumannii, UniProt A3M8H2); assay: Thermal shift assay, AbDapE-SeMet; assay type: binding; details: 6 μM AbDapE-SeMet + 10× dye
# Chain of AbDapE-SeMet (A3M8H2 whole entry): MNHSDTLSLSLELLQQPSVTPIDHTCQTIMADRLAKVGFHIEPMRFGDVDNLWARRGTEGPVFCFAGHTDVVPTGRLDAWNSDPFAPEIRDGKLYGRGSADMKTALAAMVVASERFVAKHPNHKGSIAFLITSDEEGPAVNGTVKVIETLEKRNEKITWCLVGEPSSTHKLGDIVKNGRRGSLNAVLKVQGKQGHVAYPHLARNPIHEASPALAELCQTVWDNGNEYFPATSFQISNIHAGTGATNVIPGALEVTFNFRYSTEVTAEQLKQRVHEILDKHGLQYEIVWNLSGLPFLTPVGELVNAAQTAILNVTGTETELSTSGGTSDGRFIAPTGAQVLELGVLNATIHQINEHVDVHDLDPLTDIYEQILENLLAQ
# Outline: (§1)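 SYPRO Orange thermal melt at 10× dye in 50 mM HEPES pH 7.5, 10 µL triplicates. Protein is 16 µM for native AbDapE and 6 µM for SeMet AbDapE, with DMSO kept below 5%. Tm comes from the negative first derivative of the melting curves, further differentiated to the third derivative. Ki is calculated from Tm plotted against log[test compound] using a derived van't Hoff equation.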
# AbDapE [2] = biological target: T1, AbDapE; assay: Thermal shift assay, AbDapE native; assay type: binding; details: for Tm1 AbDapE / Tm2 AbDapE: 16 μM AbDapE + 10× dye
# Outline: as §1
# HiDapE = biological target: T2, HiDapE (Haemophilus influenzae, UniProt P44514); assay: Thermal shift assay, HiDapE; assay type: binding; details: for Tm1 HiDapE / Tm2 HiDapE: 200 nM HiDapE + 10× dye
# T2 sequence (P44514 1-377): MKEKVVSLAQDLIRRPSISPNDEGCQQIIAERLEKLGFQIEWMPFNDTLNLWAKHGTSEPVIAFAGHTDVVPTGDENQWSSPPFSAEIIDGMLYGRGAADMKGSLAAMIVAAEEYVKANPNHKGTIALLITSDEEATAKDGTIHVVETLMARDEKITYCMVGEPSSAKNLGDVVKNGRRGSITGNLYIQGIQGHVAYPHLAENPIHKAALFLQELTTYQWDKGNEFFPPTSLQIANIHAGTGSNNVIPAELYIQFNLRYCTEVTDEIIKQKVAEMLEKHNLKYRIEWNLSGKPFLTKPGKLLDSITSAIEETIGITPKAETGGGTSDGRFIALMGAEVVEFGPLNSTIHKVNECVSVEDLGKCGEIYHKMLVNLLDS
# DapE = DapE from E. faecium and E. coli studied; cited from earlier work
# T1 sequence (A3M8H2 whole entry): as the sequence (A3M8H2 whole entry) above
structure (smiles),measurement,setting,value
CC(=O)N1CCc2cc(Cl)c(S(=O)(=O)NCCC(C)C)cc21 [1-acetyl-5-chloro-N-isopentylindoline-6-sulfonamide],Inhibition of AbDapE (in words),AbDapE [1],did not inhibit AbDapE significantly
same,Inhibition of AbDapE (in words),AbDapE [1]; listed as indoline sulfonamide,not significantly inhibited; also recorded: did not measurably inhibit
C[C@H](CS)C(=O)N1CCC[C@H]1C(=O)O [Captopril],Tm AbDapE-SeMet,AbDapE-SeMet; 0.005 μM captopril,65.3 ± 0.2 °C
same,Tm AbDapE-SeMet,AbDapE-SeMet; 0.05 μM captopril,65.5 ± 0.1 °C
same,Tm AbDapE-SeMet,AbDapE-SeMet; 0.1 μM captopril,65.3 ± 0.2 °C
same,Tm AbDapE-SeMet,AbDapE-SeMet; 0.5 μM captopril,65.1 ± 0.1 °C
same,Tm AbDapE-SeMet,AbDapE-SeMet; 0.8 μM captopril,66.1 ± 0.1 °C
same,Tm AbDapE-SeMet,AbDapE-SeMet; 1 μM captopril,65.7 ± 0.1 °C
same,Tm AbDapE-SeMet,AbDapE-SeMet; 3 μM captopril,66.4 ± 0.3 °C
same,Tm AbDapE-SeMet,AbDapE-SeMet; 5 μM captopril,67.2 ± 0.2 °C
same,Tm AbDapE-SeMet,AbDapE-SeMet; 10 μM captopril,68.5 ± 0.1 °C
same,Tm1 AbDapE,AbDapE [2]; 0.005 μM captopril,41.9 ± 0.1 °C
same,Tm2 AbDapE,AbDapE [2]; 0.005 μM captopril,62.9 ± 0.1 °C
same,Tm1 AbDapE,AbDapE [2]; 0.05 μM captopril,41.9 ± 0.2 °C
same,Tm2 AbDapE,AbDapE [2]; 0.05 μM captopril,63.3 ± 0.7 °C
same,Tm1 AbDapE,AbDapE [2]; 0.1 μM captopril,41.9 ± 0.1 °C
same,Tm2 AbDapE,AbDapE [2]; 0.1 μM captopril,62.6 ± 0.3 °C
same,Tm1 AbDapE,AbDapE [2]; 0.5 μM captopril,41.9 ± 0.2 °C
same,Tm2 AbDapE,AbDapE [2]; 0.5 μM captopril,63.1 ± 0.4 °C
same,Tm1 AbDapE,AbDapE [2]; 0.8 μM captopril,41.9 ± 0.1 °C
same,Tm2 AbDapE,AbDapE [2]; 0.8 μM captopril,62.3 ± 0.1 °C
same,Tm1 AbDapE,AbDapE [2]; 1 μM captopril,41.7 ± 0.1 °C
same,Tm2 AbDapE,AbDapE [2]; 1 μM captopril,63.4 ± 1.0 °C
same,Tm1 AbDapE,AbDapE [2]; 3 μM captopril,41.7 ± 0.2 °C
same,Tm2 AbDapE,AbDapE [2]; 3 μM captopril,65.1 ± 0.3 °C
same,Tm1 AbDapE,AbDapE [2]; 5 μM captopril,41.4 ± 0.1 °C
same,Tm2 AbDapE,AbDapE [2]; 5 μM captopril,64.1 ± 0.2 °C
same,Tm1 AbDapE,AbDapE [2]; 10 μM captopril,41.1 ± 0.1 °C
same,Tm2 AbDapE,AbDapE [2]; 10 μM captopril,66.6 ± 0.2 °C
same,Tm1 AbDapE,AbDapE [2]; 15 μM captopril,42.0 ± 0.1 °C
same,Tm2 AbDapE,AbDapE [2]; 15 μM captopril,65.5 ± 0.4 °C
same,"Effect on stability of AbDapE, in words",AbDapE [2]; thermal shift assays,increases the stability
same,Tm1 HiDapE,HiDapE; 0.005 μM captopril,51.5 ± 0.1 °C
same,Tm2 HiDapE,HiDapE; 0.005 μM captopril,78.2 ± 0.1 °C
same,Tm1 HiDapE,HiDapE; 0.05 μM captopril,50.2 ± 0.6 °C
same,Tm2 HiDapE,HiDapE; 0.05 μM captopril,78.6 ± 0.1 °C
same,Tm1 HiDapE,HiDapE; 0.1 μM captopril,50.0 ± 0.8 °C
same,Tm2 HiDapE,HiDapE; 0.1 μM captopril,78.1 ± 0.1 °C
same,Tm1 HiDapE,HiDapE; 0.5 μM captopril,50.5 ± 0.1 °C
same,Tm2 HiDapE,HiDapE; 0.5 μM captopril,78.3 ± 0.1 °C
same,Tm1 HiDapE,HiDapE; 0.8 μM captopril,50.3 ± 0.5 °C
same,Tm2 HiDapE,HiDapE; 0.8 μM captopril,77.9 ± 0.1 °C
same,Tm1 HiDapE,HiDapE; 1 μM captopril,51.2 ± 0.2 °C
same,Tm2 HiDapE,HiDapE; 1 μM captopril,77.8 ± 0.1 °C
same,Tm1 HiDapE,HiDapE; 3 μM captopril,52.2 ± 0.1 °C
same,Tm2 HiDapE,HiDapE; 3 μM captopril,78.0 ± 0.1 °C
same,Tm1 HiDapE,HiDapE; 5 μM captopril,53.2 ± 0.2 °C
same,Tm2 HiDapE,HiDapE; 5 μM captopril,77.8 ± 0.1 °C
same,Tm1 HiDapE,HiDapE; 10 μM captopril,52.9 ± 0.6 °C
same,Tm2 HiDapE,HiDapE; 10 μM captopril,77.9 ± 0.1 °C
same,"Effect on stability (Tm) of HiDapE, in words",HiDapE; thermal shift assays,stabilize HiDapE
same,IC50,"AbDapE [1]; AbDapE IC50, ninhydrin assay, 8 nM enzyme, 2 mM N^6-methyl-L,L-SDAP",1200 nM
same,Mode of inhibition of AbDapE,"AbDapE [1]; kinetic assays, modified ninhydrin assay",competitive inhibitors
CCN(CC)C(=S)SSC(=S)N(CC)CC [disulfiram],"Effect on Tm values of DapE, in words",DapE,lowering of the Tm values
Cc1ccccc1C(OCCN(C)C)c1ccccc1 (stereo not shown) [orphenadrine],"Effect on Tm values of DapE, in words",DapE,lowering of the Tm values
